Among the data in ChEMBL document CHEMBL1250442, “Inhibiting gene expression at transcription start sites in chromosomal DNA with antigene RNAs” (Nat Chem Biol, 2005) are inhibition values, retold here.

Calls of active or inactive are those of the source. No cut-off for these calls is given here.

The test system of test [1] is T47D. The experiment in a line: Inhibition of PR-A gene expression in human T47D cells at 25 nM by syber green assay. Format: functional. In a few lines: (§1)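 T47D cells plated at 80,000/well without antibiotics two days before Oligofectamine transfection with agRNA duplex (25 or 100 nM final); medium changed at 24 h, harvest day 5 unless stated otherwise. TRIzol total RNA; PR mRNA by real-time PCR with SYBR Green: 50 °C 2 min, 95 °C 10 min, 40 cycles 95 °C 15 s/60 °C 1 min.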

Test [2] relates to T47D. Put plainly: Inhibition of PR-B gene expression in human T47D cells at 25 nM by syber green assay. Format: functional. The procedure, abridged:
as §1

Test [3] relates to T47D. Put plainly: Inhibition of PR-B mRNA gene expression in human T47D cells at 100 nM by syber green assay. It counts as functional. The procedure, abridged:
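T47D cells in RPMI-1640 with 10% FBS, NEAA, insulin, 37 °C, 5% CO2. Plated two days before transfection without antibiotics. Oligofectamine-mediated duplex RNA transfection at 100 nM final, medium changed at 24 h, harvest five days post-transfection. Total RNA extracted with TRIzol. hPR mRNA quantified by SYBR Green qPCR: 50 °C 2 min, 95 °C 10 min, then 40 cycles of 95 °C 15 s / 60 °C 1 min.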

The test system of test [4] is T47D. Put plainly: Inhibition of PR-A mRNA gene expression in human T47D cells at 100 nM by syber green assay. It counts as functional. The procedure, abridged: as §1
For test [5], the system named is T47D. The experiment in a line: Inhibition of PR-B gene expression in human T47D cells at 25 nM by syber green assay in presence of 10 nM estradiol. Format: functional, cell-based.
For test [6], the system named is T47D. The experiment in a line: Inhibition of PR-A gene expression in human T47D cells at 25 nM by syber green assay in presence of 10 nM estradiol. It counts as functional, cell-based.

Turning to `Cc1cn(CC(=O)N(CCNC(=O)CN(CCNC(=O)CN(CCNC(=O)CN(CCNC(=O)CN(CCNC(=O)CN(CCNC(=O)CN(CCNC(=O)CN(CCNC(=O)CN(CCNC(=O)CN(CCNC(=O)CN(CCNC(=O)CN(CCNC(=O)CN(CCNC(=O)CN(CCNC(=O)CN(CCNC(=O)CN(CCNC(=O)CN(CCNC(=O)CN(CCNC(=O)CN(CCNC(=O)CN(CCNC(=O)CN)C(=O)Cn2cnc3c(N)ncnc32)C(=O)Cn2cnc3c(=O)[nH]c(N)nc32)C(=O)Cn2cnc3c(N)ncnc32)C(=O)Cn2cnc3c(=O)[nH]c(N)nc32)C(=O)Cn2cnc3c(=O)[nH]c(N)nc32)C(=O)Cn2cnc3c(N)ncnc32)C(=O)Cn2cnc3c(=O)[nH]c(N)nc32)C(=O)Cn2cnc3c(=O)[nH]c(N)nc32)C(=O)Cn2cnc3c(N)ncnc32)C(=O)Cn2cnc3c(=O)[nH]c(N)nc32)C(=O)Cn2cnc3c(=O)[nH]c(N)nc32)C(=O)Cn2ccc(N)nc2=O)C(=O)Cn2cnc3c(=O)[nH]c(N)nc32)C(=O)Cn2ccc(=O)[nH]c2=O)C(=O)Cn2ccc(=O)[nH]c2=O)C(=O)Cn2cnc3c(=O)[nH]c(N)nc32)C(=O)Cn2ccc(=O)[nH]c2=O)C(=O)Cn2ccc(=O)[nH]c2=O)C(=O)Cn2cnc3c(N)ncnc32)CC(=O)NCCN(CC(=O)NCC(=O)O)C(=O)Cn2cc(C)c(=O)[nH]c2=O)c(=O)[nH]c1=O`, the inhibition at 0.025 µM in the test on T47D [1] and in the test with T47D [2] was less than 20% in each case. The inhibition at 0.1 µM in the test with T47D [3] and with T47D [4] was less than 20% each time. The inhibition result in the test with T47D [5] and with T47D [6] was “Active” throughout.
On to `Cc1cn(CC(=O)N(CCNC(=O)CN(CCNC(=O)CN(CCNC(=O)CN(CCNC(=O)CN(CCNC(=O)CN(CCNC(=O)CN(CCNC(=O)CN(CCNC(=O)CN(CCNC(=O)CN(CCNC(=O)CN(CCNC(=O)CN(CCNC(=O)CN(CCNC(=O)CN(CCNC(=O)CN(CCNC(=O)CN(CCNC(=O)CN(CCNC(=O)CN(CCNC(=O)CN(CCNC(=O)CN(CCNC(=O)CN)C(=O)Cn2cnc3c(=O)[nH]c(N)nc32)C(=O)Cn2ccc(N)nc2=O)C(=O)Cn2ccc(=O)[nH]c2=O)C(=O)Cn2cnc3c(=O)[nH]c(N)nc32)C(=O)Cn2ccc(N)nc2=O)C(=O)Cn2ccc(N)nc2=O)C(=O)Cn2ccc(=O)[nH]c2=O)C(=O)Cn2cnc3c(=O)[nH]c(N)nc32)C(=O)Cn2cnc3c(=O)[nH]c(N)nc32)C(=O)Cn2ccc(N)nc2=O)C(=O)Cn2ccc(N)nc2=O)C(=O)Cn2cnc3c(N)ncnc32)C(=O)Cn2cnc3c(=O)[nH]c(N)nc32)C(=O)Cn2ccc(=O)[nH]c2=O)C(=O)Cn2ccc(N)nc2=O)C(=O)Cn2ccc(N)nc2=O)C(=O)Cn2cnc3c(N)ncnc32)C(=O)Cn2ccc(N)nc2=O)C(=O)Cn2cnc3c(N)ncnc32)CC(=O)NCCN(CC(=O)NCC(=O)O)C(=O)Cn2cc(C)c(=O)[nH]c2=O)c(=O)[nH]c1=O`, for which the inhibition at 0.025 µM in the test on T47D [1] and with T47D [2] was less than 20% in each case. Further, the inhibition at 0.1 µM was 28% with T47D [3] and less than 20% with T47D [4]. Also, the inhibition result in the test with T47D [5] and in the test on T47D [6] was “Active” each time.
As for `Cc1cn(CC(=O)N(CCNC(=O)CN(CCNC(=O)CN(CCNC(=O)CN(CCNC(=O)CN(CCNC(=O)CN(CCNC(=O)CN(CCNC(=O)CN(CCNC(=O)CN(CCNC(=O)CN(CCNC(=O)CN(CCNC(=O)CN(CCNC(=O)CN(CCNC(=O)CN(CCNC(=O)CN(CCNC(=O)CN(CCNC(=O)CN(CCNC(=O)CN(CCNC(=O)CN(CCNC(=O)CN(CCNC(=O)CN)C(=O)Cn2cnc3c(N)ncnc32)C(=O)Cn2cnc3c(=O)[nH]c(N)nc32)C(=O)Cn2cnc3c(=O)[nH]c(N)nc32)C(=O)Cn2cnc3c(N)ncnc32)C(=O)Cn2cnc3c(=O)[nH]c(N)nc32)C(=O)Cn2cnc3c(=O)[nH]c(N)nc32)C(=O)Cn2ccc(N)nc2=O)C(=O)Cn2cnc3c(=O)[nH]c(N)nc32)C(=O)Cn2ccc(=O)[nH]c2=O)C(=O)Cn2ccc(=O)[nH]c2=O)C(=O)Cn2cnc3c(=O)[nH]c(N)nc32)C(=O)Cn2ccc(=O)[nH]c2=O)C(=O)Cn2ccc(=O)[nH]c2=O)C(=O)Cn2cnc3c(N)ncnc32)C(=O)Cn2cnc3c(=O)[nH]c(N)nc32)C(=O)Cn2cnc3c(N)ncnc32)C(=O)Cn2cnc3c(N)ncnc32)C(=O)Cn2cnc3c(N)ncnc32)C(=O)Cn2cnc3c(=O)[nH]c(N)nc32)CC(=O)NCCN(CC(=O)NCC(=O)O)C(=O)Cn2cc(C)c(=O)[nH]c2=O)c(=O)[nH]c1=O`, the results for the inhibition at 0.025 µM with T47D [1] and in the test with T47D [2] were less than 20% and 34%, respectively. For the same molecule, the inhibition at 0.1 µM in the test with T47D [3] was 68%; with T47D [4], 52%. In addition, the inhibition result in the test on T47D [5] and in the test with T47D [6] was “Active” each time.
Take `Cc1cn(CC(=O)N(CCNC(=O)CN(CCNC(=O)CN(CCNC(=O)CN(CCNC(=O)CN(CCNC(=O)CN(CCNC(=O)CN(CCNC(=O)CN(CCNC(=O)CN(CCNC(=O)CN(CCNC(=O)CN(CCNC(=O)CN(CCNC(=O)CN(CCNC(=O)CN(CCNC(=O)CN(CCNC(=O)CN(CCNC(=O)CN(CCNC(=O)CN(CCNC(=O)CN(CCNC(=O)CN(CCNC(=O)CN(CCNC(=O)CN)C(=O)Cn2cnc3c(=O)[nH]c(N)nc32)C(=O)Cn2ccc(=O)[nH]c2=O)C(=O)Cn2ccc(N)nc2=O)C(=O)Cn2ccc(=O)[nH]c2=O)C(=O)Cn2cnc3c(=O)[nH]c(N)nc32)C(=O)Cn2cnc3c(=O)[nH]c(N)nc32)C(=O)Cn2ccc(N)nc2=O)C(=O)Cn2ccc(N)nc2=O)C(=O)Cn2cnc3c(N)ncnc32)C(=O)Cn2cnc3c(=O)[nH]c(N)nc32)C(=O)Cn2ccc(=O)[nH]c2=O)C(=O)Cn2ccc(N)nc2=O)C(=O)Cn2ccc(N)nc2=O)C(=O)Cn2cnc3c(N)ncnc32)C(=O)Cn2ccc(N)nc2=O)C(=O)Cn2cnc3c(N)ncnc32)C(=O)Cn2cnc3c(=O)[nH]c(N)nc32)C(=O)Cn2ccc(N)nc2=O)C(=O)Cn2ccc(=O)[nH]c2=O)C(=O)Cn2cc(C)c(=O)[nH]c2=O)CC(=O)O)c(=O)[nH]c1=O`: the inhibition at 0.025 µM in the test with T47D [1] worked out at 67%; in the test on T47D [2], 73%. Besides, the values for the inhibition at 0.1 µM in the test with T47D [3] and in the test with T47D [4] were 88% and 67%, respectively. The inhibition result in the test with T47D [5] and in the test with T47D [6] was “Active” in each case.
As for `Cc1cn(CC(=O)N(CCNC(=O)CN(CCNC(=O)CN(CCNC(=O)CN(CCNC(=O)CN(CCNC(=O)CN(CCNC(=O)CN(CCNC(=O)CN(CCNC(=O)CN(CCNC(=O)CN(CCNC(=O)CN(CCNC(=O)CN(CCNC(=O)CN(CCNC(=O)CN(CCNC(=O)CN(CCNC(=O)CN(CCNC(=O)CN(CCNC(=O)CN(CCNC(=O)CN(CCNC(=O)CN(CCNC(=O)CN)C(=O)Cn2ccc(N)nc2=O)C(=O)Cn2ccc(=O)[nH]c2=O)C(=O)Cn2cnc3c(=O)[nH]c(N)nc32)C(=O)Cn2ccc(=O)[nH]c2=O)C(=O)Cn2ccc(N)nc2=O)C(=O)Cn2ccc(=O)[nH]c2=O)C(=O)Cn2cnc3c(=O)[nH]c(N)nc32)C(=O)Cn2cnc3c(=O)[nH]c(N)nc32)C(=O)Cn2ccc(N)nc2=O)C(=O)Cn2ccc(N)nc2=O)C(=O)Cn2cnc3c(N)ncnc32)C(=O)Cn2cnc3c(=O)[nH]c(N)nc32)C(=O)Cn2ccc(=O)[nH]c2=O)C(=O)Cn2ccc(N)nc2=O)C(=O)Cn2ccc(N)nc2=O)C(=O)Cn2cnc3c(N)ncnc32)C(=O)Cn2ccc(N)nc2=O)C(=O)Cn2cnc3c(N)ncnc32)C(=O)Cn2cnc3c(=O)[nH]c(N)nc32)CC(=O)NCCN(CC(=O)NCC(=O)O)C(=O)Cn2cc(C)c(=O)[nH]c2=O)c(=O)[nH]c1=O`, the inhibition at 0.025 µM with T47D [1] was found to be 50%; in the test with T47D [2], 55%. Further, the inhibition at 0.1 µM was found to be 100% with T47D [3] and 99% with T47D [4]. In addition, the inhibition result in the test on T47D [5] and in the test with T47D [6] was “Active” throughout.
With `Cc1cn(CC(=O)N(CCNC(=O)CN(CCNC(=O)CN(CCNC(=O)CN(CCNC(=O)CN(CCNC(=O)CN(CCNC(=O)CN(CCNC(=O)CN(CCNC(=O)CN(CCNC(=O)CN(CCNC(=O)CN(CCNC(=O)CN(CCNC(=O)CN(CCNC(=O)CN(CCNC(=O)CN(CCNC(=O)CN(CCNC(=O)CN(CCNC(=O)CN(CCNC(=O)CN(CCNC(=O)CN(CCNC(=O)CN)C(=O)Cn2cnc3c(=O)[nH]c(N)nc32)C(=O)Cn2ccc(=O)[nH]c2=O)C(=O)Cn2ccc(=O)[nH]c2=O)C(=O)Cn2cnc3c(N)ncnc32)C(=O)Cn2cnc3c(=O)[nH]c(N)nc32)C(=O)Cn2cnc3c(N)ncnc32)C(=O)Cn2cnc3c(N)ncnc32)C(=O)Cn2cnc3c(N)ncnc32)C(=O)Cn2cnc3c(=O)[nH]c(N)nc32)C(=O)Cn2ccc(N)nc2=O)C(=O)Cn2ccc(=O)[nH]c2=O)C(=O)Cn2cnc3c(=O)[nH]c(N)nc32)C(=O)Cn2ccc(=O)[nH]c2=O)C(=O)Cn2ccc(N)nc2=O)C(=O)Cn2ccc(=O)[nH]c2=O)C(=O)Cn2cnc3c(=O)[nH]c(N)nc32)C(=O)Cn2cnc3c(=O)[nH]c(N)nc32)C(=O)Cn2ccc(N)nc2=O)C(=O)Cn2ccc(N)nc2=O)CC(=O)NCCN(CC(=O)NCC(=O)O)C(=O)Cn2cc(C)c(=O)[nH]c2=O)c(=O)[nH]c1=O`, the inhibition at 0.025 µM in the test on T47D [1] and in the test on T47D [2] was less than 20% in each case. The inhibition at 0.1 µM with T47D [3] and in the test with T47D [4] was less than 20% each time. Moreover, the inhibition result with T47D [5] and in the test on T47D [6] was “Active” each time.

Broadly, the inhibition is the share of the control response that was lost under treatment.
